Results reported in ChEMBL document CHEMBL3244197, “Mercaptoimidazolylpropionic acid hydrobromide. Inhibition of tadpole collagenase and related properties” (J Med Chem, 1978).
Blank lines part the entries; values can stand above or below the compound they belong to. The source made the active and inactive calls. The calls are words filed in the database; no cut-off is given here.

Key:
[1] = Half life of the compound in phosphate buffer with 214 ml/min oxygen flow assessed as oxidation at 0.25 mM by Ellman's method; format: physicochemical
How it was run: (§1)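 35 mL sample, 0.1 M phosphate buffer pH 7.4, oxygen-saturated; water-vapour-saturated O2 bubbled through via gas dispersion tube at 20 °C. 200 µL aliquots withdrawn over time; remaining SH titre measured by quantitative Ellman determination; half-time in hours.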

[2] = Half life of the compound in phosphate buffer with 400 ml/min oxygen flow assessed as oxidation at 0.14 mM by Ellman's method; format: physicochemical; how it was run: as §1
[3] = (§2) Inhibition of Rana catesbeiana tadpole collagenase using lathyritic rat skin collagen as substrate after 41 hrs by radial diffusion assay; conditions: read-out: I50
How it was run: (§3)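 Enzyme cultured from tadpole tail fin and back skin, purified by ammonium sulfate precipitation and Sephadex G-200, concentrated 20-fold by ultrafiltration at 4 °C. Gel: Tris-buffered pH 7.6, 1% agarose with 0.1% collagen, set 2 h at 20 °C, held ≥40 h at 4 °C. Wells (3.0 mm) received 15 µL enzyme ± inhibitor. Incubation 41 h at 28 °C, then 2 h at 37 °C. Lysis-zone diameter read as radial diffusion units; concentration for 50% inhibition taken.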

Bacillus subtilis = experiment: Mutagenicity in repair-deficient Bacillus subtilis assessed as growth inhibition at 0.1 M; format: toxicity, organism-based; conditions: in vivo
How it was run: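 Repair-deficient tester strains exposed to test compound at 0.10 M, with chloroacetaldehyde (0.10 M) as mutagen reference; growth inhibition scored.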

Mus musculus [4] = experiment: Toxicity in Swiss-Wistar mouse assessed as body weight gain at 189 mg/kg, ip after 3 days (reference value: 20%); format: organism-based; design: dose 189 mg/kg, route intraperitoneal; conditions: in vivo, 72 h
Mus musculus [5] = experiment: Toxicity in Swiss-Wistar mouse assessed as body weight gain at 418 mg/kg, ip after 3 days (reference value: 20%); format: organism-based; design: dose 418 mg/kg, route intraperitoneal; conditions: in vivo, 72 h
Mus musculus [6] = experiment: Toxicity in Swiss-Wistar mouse assessed as body weight gain at 885 mg/kg, ip after 3 days (reference value: 20%); format: organism-based; design: dose 885 mg/kg, route intraperitoneal; conditions: in vivo, 72 h
Mus musculus [7] = experiment: Toxicity in Swiss-Wistar mouse assessed as body weight gain at 1980 mg/kg, ip after 3 days (reference value: 20%); format: organism-based; design: dose 1980 mg/kg, route intraperitoneal; conditions: in vivo, 72 h
Mus musculus [8] = experiment: Toxicity in Swiss-Wistar mouse assessed as change in health condition at 189 to 1980 mg/kg, ip after 7 days; format: organism-based; design: dose 189-1980 mg/kg, route intraperitoneal; conditions: in vivo, 168 h
Rana catesbeiana = species: Rana catesbeiana; experiment: as §2; how it was run: as §3
[9] = Half life of the compound in phosphate buffer with 200 ml/min oxygen flow assessed as oxidation at 0.28 mM by Ellman's method; format: physicochemical; how it was run: as §1
[10] = Half life of the compound in phosphate buffer with 350 ml/min oxygen flow assessed as oxidation at 0.27 mM by Ellman's method; format: physicochemical; how it was run: as §1
[11] = Half life of the compound in phosphate buffer with 214 ml/min oxygen flow assessed as oxidation at 0.24 mM by Ellman's method; format: physicochemical; how it was run: as §1
[12] = Half life of the compound in phosphate buffer with 360 ml/min oxygen flow assessed as oxidation at 0.16 mM by Ellman's method; format: physicochemical; how it was run: as §1

Compound: O=C(O)C(Br)Cc1cnc[nH]1 (racemic)
- I50 (Rana catesbeiana): inactive

Compound: CC(=O)N[C@@H](CS)C(=O)O [ACETYLCYSTEINE]
- half-life at 280 µM [9]: 12.8 h
- half-life at 270 µM [10]: 10.9 h
- IC50 [3]: ≥ 100 mM

Compound: N[C@@H](Cc1c[nH]cn1)C(=O)O [HISTIDINE]
- IC50 [3]: ≥ 100 mM

More lines, in order of falling IC50 [3], values ahead:

- half-life at 240 µM [11]: 6.4 h
- half-life at 160 µM [12]: 5.3 h
- IC50 [3]: 8.7 mM
Compound: N[C@@H](CS)C(=O)O [CYSTEINE]

- half-life at 250 µM [1]: 12.7 h
- half-life at 140 µM [2]: 8.7 h
- IC50 [3]: 3.8 mM
Compound: Br.O=C(O)C(S)Cc1cnc[nH]1 (racemic)
- Activity (Bacillus subtilis): Non-toxic
- Activity (Mus musculus [4]): 22%
- Activity (Mus musculus [5]): 18%
- Activity (Mus musculus [6]): 23%
- Activity (Mus musculus [7]): 18%
- Activity (Mus musculus [8]): Non-toxic
